Test results reported in PMC7669743 (Inorganic chemistry, 2020).
pEC50: −log10 of the molar value. Read-outs that look alike come from different tables or passages of the source. Marks after values point to notes of the source that are not given here.

Columns and labels:
[1] = test system: SK-MEL-28 malignant melanoma cells; assay: Dark cytotoxicity and photocytotoxicity in normoxia; assay type: cell-based, human
[2] = test system: amelanotic SK-MEL-28 human cells; assay: Fluence dependence of photocytotoxicity in normoxia; assay type: cell-based
[3] = test system: female C57BL/6J mice; assay: Maximum tolerated dose; details: intraperitoneal, doses 25–200 mg kg^−1, 2-week observation
[4] = Singlet oxygen sensitization quantum yield; assay type: physicochemical; details: acetonitrile
Procedure, shortened: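 PF6- salts were used at 5–20 μM in acetonitrile distilled over calcium hydride, air-saturated. The 1O2 phosphorescence band (~1276 nm) was integrated using NIR PMT detection. Quantum yield was calculated by relative actinometry against [Ru(bpy)3]2+ (Φ = 0.56, aerated MeCN), using emission integrals and absorbance at the excitation wavelength. The refractive-index ratio was 1 because both solutions were in acetonitrile.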

[5] = Solubility in high ionic strength aqueous media; assay type: physicochemical; details: for solubility in aqueous media relative to the dmb analogs: high ionic strength aqueous media, in words; for solubility in high ionic strength aqueous media: fully soluble
[6] = test system: SK-MEL-28 cells; assay: Dark cytotoxicity and photocytotoxicity in hypoxia; assay type: cell-based, human; details: for pEC50: read-out: dark EC50 in hypoxia, hypoxia 1% O2, dark
Procedure, shortened: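 SK-MEL-28 melanoma cells, 10,000 per well, pre-incubated 2–3 h at 1% O2 (5% CO2, 37 °C). Dosed 1 nM–300 μM, held 21–26 h at 1% O2, then film-sealed and given dark or light treatment. Cells returned to normoxia for 2 days, then resazurin (~60 μM final) for 4 h. EC50 came from zero-bottom log-logistic fits, PI as dark/light EC50.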

[7] = cited from earlier work
[8] = Lipophilicity; assay type: physicochemical; details: pH 7.4, phosphate buffer / 1-octanol, chloride salts
Procedure, shortened: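 Modified shake-flask method. 10 mM saline-free phosphate buffer (pH 7.4) and 1-octanol were mutually pre-saturated at 1:4 by shaking at 230 rpm for 24 h (~20 °C). Chloride salts at 50 μM in saturated octanol plus saturated buffer (1:1) were shaken 200 times and centrifuged (~10,000 × g, 2 min). Each phase was read by absorbance at its longest-wavelength maximum (400–600 nm) against a standard curve. Log D is the log of the octanol/buffer concentration ratio.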

[9] = cited from earlier work; remark: listed apart in the source
[10] = read-out: dark EC50, dark (sham) treatment, SK-MEL-28
[11] = read-out: light EC50, visible light, visible 400–700 nm, 100 J cm^−2, ~20 mW cm^−2

Compound: [Os(dmb)3](Cl)2 [[Os(dmb)3]^2+, reference compound]
- pEC50 [1, 10]: < 4.00

Compound: [Os(bpy)2(IP-4T)]Cl2 [1–4T]
- fold improvement over 2–4T ([2]; PDT dose product EC50, normoxia): ≥ 5 fold
- photocytotoxic activity at the lowest tested fluence ([2]; normoxia, 10 J cm^−2, both wavelengths (523 and 633 nm)): Submicromolar
- maximum tolerated dose (MTD) [3]: ≥ 200 mg/kg
- singlet oxygen quantum yield ΦΔ [4]: 70%
- solubility in aqueous media relative to the dmb analogs [5]: less soluble
- phototherapeutic index PIgreen ([1]; green 523 nm, ratio of dark to light EC50): 6700
- pEC50 [1, 10]: 4.14
- pEC50 ([1]; read-out: light EC50, green light, green 523 nm, 100 J cm^−2): ~8.00
- pEC50 ([1]; read-out: light EC50, red light, red 633 nm, 100 J cm^−2): ~8.00
- pEC50 [1, 11]: 8.88
- phototherapeutic index PIvis ([1]; visible light, ratio of dark to light EC50): 55,000
- phototherapeutic index (PI) in hypoxia ([6]; hypoxia 1% O2, across the three light conditions): ~70
- pEC50 [6]: 4.26

Compound: [Ru+2].c1ccc(-c2ccccn2)nc1.c1ccc(-c2ccccn2)nc1.c1ccc(-c2ccccn2)nc1 [[Ru(bpy)3]^2+]
- singlet oxygen quantum yield ΦΔ of the standard ([7]; aerated MeCN): 0.56

Compound: [Os(bpy)2(IP-3T)]Cl2 [1–3T]
- log Do/w [8]: amphiphilic
- solubility in aqueous media relative to the dmb analogs [5]: less soluble
- pEC50 [1, 10]: 4.34
- pEC50 [6]: 4.14

Compound: [Os(phen)2(IP-4T)]Cl2
- PIvis in hypoxia ([9]; hypoxia, visible light): 90

Compound: [Os(dmb)2(IP-4T)]Cl2 [2–4T]
- maximum tolerated dose (MTD) [3]: ≥ 200 mg/kg
- singlet oxygen quantum yield ΦΔ [4]: 56%
- solubility in high ionic strength aqueous media [5]: ≥ 1200 µM
- pEC50 [1, 11]: 7.15
- PIgreen in hypoxia ([6]; hypoxia 1% O2, green light): 15

Compound: Cc1cccc(-c2cccc(C)n2)n1.Cc1cccc(-c2cccc(C)n2)n1.[Cl-].[Cl-].[Ru+2].c1ccc2c(-c3nc4c5cccnc5c5ncccc5c4[nH]3)cccc2c1 [[Ru(6,6′-dmb)2(1-NIP)]Cl2]
- PI (PIvis) in hypoxia ([9]; 1% O2, visible light): 15

Compound: [Os+2].c1ccc(-c2ccccn2)nc1.c1ccc(-c2ccccn2)nc1.c1ccc(-c2ccccn2)nc1 [[Os(bpy)3]^2+, [Os(bpy)3]Cl2, reference compound]
- pEC50 [1, 10]: < 4.00
- singlet oxygen quantum yield ΦΔ ([7]; acetonitrile, room temperature, excitation 479 nm, literature value ref 83): 0.22 (479)^a

Compound: [Os(bpy)2(IP-2T)]Cl2 [1–2T]
- pEC50 [1, 10]: 4.37
- pEC50 [6]: 4.11

Compound: [Os(dmb)2(IP-3T)]Cl2 [2–3T]
- solubility in high ionic strength aqueous media [5]: ≥ 1200 µM
